In ChEMBL document CHEMBL2029280, “3-fluoro- and 3,3-difluoro-3,4-dideoxy-KRN7000 analogues as new potent immunostimulator agents: total synthesis and biological evaluation in human invariant natural killer T cells and mice” (2012):
Calls of active or inactive are those of the source. No cut-off for these calls is given here.

How the values were obtained:
Mus musculus [1] = test: Induction of CD1D-TCR-dependent NKT cell activation in C57BL/6J mouse assessed as IL-4 production at 100 ug/kg, ip relative to KRN7000; format: functional
Summary of the method: (§1)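 Female C57BL/6J mice, 6–8 weeks old, given 100 μg/kg glycolipid ip in 0.1 mL of 10% DMSO in 0.9% NaCl. Sera collected at several time points after injection; six mice per time point. Serum IFN-γ, IL-4 and TNF-α measured by ELISA. Time courses compared as area under the curve against KRN7000.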

MAD11 [2] = test: Activation of Hela cell expressing human CD1D-TCR in human MAD11 cells assessed as TH1-mediated IFN-gamma secretion after 6 hrs by ELISA relative to KRN7000; format: cell-based
Summary of the method: (§2)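 APCs (hCD1d-transduced HeLa or Namalwa) plated 30000/well, loaded overnight at 37 °C with glycolipid titration in DMSO, washed twice. Vα24/Vβ11-sorted human iNKT line (15000 cells, no IL-2) added for 6 h at 37 °C. Supernatant IFN-γ measured by ELISA. No-glycolipid background subtracted. Mean of triplicates, SD shown. KRN7000 reference; untransduced APCs as negative control.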

Namalwa [3] = test: Activation of Namalwa cell expressing CD1D-TCR in human MAD11 cells assessed as TH1-mediated TNFalpha secretion after 6 hrs relative to control; format: cell-based
Summary of the method: (§3)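 Human CD1d-transduced HeLa or Namalwa cells, 30000/well, incubated overnight at 37 °C with graded glycolipid (DMSO), washed twice, then cocultured 6 h at 37 °C with 15000 Vα24+/Vβ11+ human iNKT cells in RPMI without IL-2. TNF-α in cell-free supernatant measured by WEHI 164 cytotoxicity (MTT). No-glycolipid background subtracted. Mean of triplicates; at least 3 experiments.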

Mus musculus [4] = test: Induction of CD1D-TCR-dependent NKT cell activation in C57BL/6J mouse assessed as IFN-gamma production at 100 ug/kg, ip measured after 8 hrs relative to KRN7000; format: functional; summary of the method: as §1
MAD11 [5] = test: Activation of Hela cell expressing human CD1D-TCR in human MAD11 cells assessed as TH2-mediated IL-13 secretion after 48 hrs by ELISA relative to KRN7000; format: functional, cell-based
Summary of the method: (§4)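 The hCD1d-transduced HeLa or Namalwa presenting cells were plated at 7500/well and pulsed overnight at 37 °C with increasing glycolipid concentrations in DMSO, then washed. 15000 sorted human iNKT cells were added without IL-2 for 48 h at 37 °C. IL-13 in supernatant was measured by ELISA, minus background without glycolipid. Triplicate mean ± SD, with KRN7000 as reference.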

MAD11 [6] = test: Activation of Hela cell expressing human CD1D-TCR in human MAD11 cells assessed as TH1-mediated TNFalpha secretion after 6 hrs relative to control; format: cell-based; summary of the method: as §3
Mus musculus [7] = test: Induction of CD1D-TCR-dependent NKT cell activation in C57BL/6J mouse assessed as ratio of IFNgamma/IL-4 production at 100 ug/kg, ip relative to KRN7000; format: functional
Summary of the method: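 Female C57BL/6J mice, 6–8 weeks old, received 100 μg/kg ip in 0.1 mL of 10% DMSO/0.9% NaCl. Serial serum samples were taken, six mice per time point. IFN-γ and IL-4 were measured by ELISA, and the ratio of AUC IFN-γ to AUC IL-4 was computed.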

Namalwa [8] = test: Activation of Namalwa cell expressing CD1D-TCR in human MAD11 cells assessed as TH2-mediated IL-13 secretion after 48 hrs by ELISA relative to KRN7000; format: functional, cell-based; summary of the method: as §4
Namalwa [9] = test: Activation of Namalwa cell expressing CD1D-TCR in human MAD11 cells assessed as TH1-mediated IFN-gamma secretion after 6 hrs by ELISA relative to KRN7000; format: cell-based; summary of the method: as §2
Mus musculus [10] = test: Induction of CD1D-TCR-dependent NKT cell activation in C57BL/6J mouse assessed as TNF-alpha production at 100 ug/kg, ip relative to KRN7000; format: functional; summary of the method: as §1
Mus musculus [11] = test: Induction of CD1D-TCR-dependent NKT cell activation in C57BL/6J mouse assessed as IFN-gamma production at 100 ug/kg, ip relative to KRN7000; format: functional; summary of the method: as §1

| SMILES | Ratio (Mus musculus [1]) | Activity (MAD11 [2]) | Activity (Namalwa [3]) | Activity (Mus musculus [4]) | Activity (MAD11 [5]) | Activity (MAD11 [6]) | Ratio (Mus musculus [7]) | Activity (Namalwa [8]) | Activity (Namalwa [9]) | Activity (Mus musculus [10]) [%] | Activity (Mus musculus [11]) [%] |
| --- | --- | --- | --- | --- | --- | --- | --- | --- | --- | --- | --- |
| CCCCCCCCCCCCCCCCCCCCCCCCCC(=O)N[C@@H](CO[C@H]1O[C@H](CO)[C@H](O)[C@H](O)[C@H]1O)C(F)(F)CCCCCCCCCCCCCCC | 0.35 | Active | Active | Active | Active | Active | 1.31 | Active | Active | 32 | – |
| CCCCCCCCCCCCCCCCCCCCCCCCCC(=O)N[C@H](CCCCCCCCCCCCCCC)CO[C@H]1O[C@H](CO)[C@H](O)[C@H](O)[C@H]1O | 0.35 | Active | Active | – | Active | Active | 1.86 | Active | Active | 40 | 70 |
| CCCCCCCCCCCCCCCCCCCCCCCCCC(=O)N[C@@H](CO[C@H]1O[C@H](CO)[C@H](O)[C@H](O)[C@H]1O)[C@H](O)[C@H](O)CCCCCCCCCCCCCC | – | Active | Active | – | Active | Active | – | Active | Active | – | – |
| CCCCCCCCCCCCCCCCCCCCCCCCCC(=O)N[C@@H](CO[C@H]1O[C@H](CO)[C@H](O)[C@H](O)[C@H]1O)[C@H](F)CCCCCCCCCCCCCC | 0.35 | Active | Active | 30% | Active | Active | 0.78 | Active | Active | 23 | – |
